A short description of data set [1]: Cytotoxicity against mouse RAW264.7 cells assessed as cell viability at 5 uM after 24 hrs by MTT assay. The format is cell-based. The following applies: read-out: Activity. Summed up: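 RAW264.7 cells at 1 × 10^4 per well in DMEM with 10% FBS were exposed to compound for 24 h. After PBS washes, they got 500 µg/mL MTT for 1 h at 37 °C. Formazan was dissolved in DMSO and read at 540 nm. Viability is relative to control, mean ± SD from at least three independent runs.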
A general note: Formazan colour is commonly taken as a measure of viable cells.

A short description of data set [2]: Retention time of the compound by HPLC analysis. The format is physicochemical. Summed up: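 Reversed-phase column (5 µm, 4.6 × 250 mm) at 1.0 mL/min with a 0–20% H2O in MeOH gradient.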
The test system of data set [3] is RAW264.7. Description: Inhibition of RANKL-induced osteoclastogenesis in mouse RAW264.7 cells. In kind it is functional, cell-based. Summed up: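 RAW264.7 cells (2 × 10^4 per well) were cultured with 100 ng/mL RANKL in α-MEM/10% FBS, with or without compound. On day 4 they were lysed in 0.1% Triton X-100/50 mM Tris-HCl pH 7.2 on ice. TRAP was assayed with 2 mg/mL 4-nitrophenyl phosphate in 0.09 M citrate for 15 min at 37 °C, stopped with NaOH and read at 405 nm. Values were normalized to BCA protein for IC50.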

Data set [4] has as its system RAW264.7. In words: Inhibition of RANKL-induced osteoclastogenesis in mouse RAW264.7 cells assessed as decrease in TRAP activity after 4 days by TRAP activity assay. The conditions noted are these: RAW264.7, 96 h.
Data set [5] has as its system RAW264.7. In words: Downregulation of RANKL-induced TRAP gene expression in mouse RAW264.7 cells at 2.5 and 5 uM treated for 1 hr prior to incubation with RANKL for 24 hrs by RT-PCR analysis. The format is functional, cell-based. The procedure, abridged:
(§1)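 RAW264.7 cells grown a day in DMEM/10% FBS were switched to α-MEM with 100 ng/mL murine RANKL, with or without compound, for 24 h. Trizol RNA (2 µg) was reverse-transcribed with oligo(dT) and amplified with mouse-specific primers. Products were run on 1.5% agarose with EtBr, and band densities normalized to GAPDH.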

Data set [6] relates to RAW264.7. Description: Inhibition of RANKL-induced bone-resorbing activity in mouse RAW264.7 cells assessed as reduction of resorbing pits formed on dentine slices by mature osteoclasts after 4 days by pit formation assay. In kind it is functional, cell-based. Summed up: (§2)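 Cells on dentine slices were kept in α-MEM with 10% FBS, 2 mM […] and 100 ng/mL RANKL, with or without compound, and medium was renewed every 2 days. At day 4, cells were removed with 1 M ammonium hydroxide and slices stained with 0.1% toluidine blue. Resorbed area/total area was measured per optical field.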

For data set [7], the system named is RAW264.7. In words: Downregulation of RANKL-induced NFATc1 gene expression in mouse RAW264.7 cells at 2.5 and 5 uM treated for 1 hr prior to incubation with RANKL for 24 hrs by RT-PCR analysis. In kind it is functional, cell-based. The procedure, abridged: as §1
In data set [8] the test system is RAW264.7. Description: Inhibition of RANKL-induced NF-kappaB activation in mouse RAW264.7 cells assessed as decrease in nuclear translocation of NF-kappaB at 5 uM treated for 1 hr prior to incubation with RANKL for 24 hrs by Western blot assay relative to control TBP gene expression. In kind it is cell-based. Summed up:
(§3)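 Cells were pretreated with compound for 1 h in α-MEM/10% FBS, then given RANKL (100 ng/mL) for 24 h. Nuclear extracts (18 µg) were separated on 12% SDS-PAGE and blotted to PVDF, blocked with 5% BSA. Blots were probed overnight-style for 12 h at 4 °C with mAbs (1:1000) to NF-κB p65, NFATc1 and TBP, then HRP anti-rabbit (1:10000), with chemiluminescent detection.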
A general note: Immunoblotting shows a protein as a band on a membrane.

In data set [9] the test system is RAW264.7. Description: Downregulation of RANKL-induced DC-STAMP gene expression in mouse RAW264.7 cells at 2.5 and 5 uM treated for 1 hr prior to incubation with RANKL for 24 hrs by RT-PCR analysis. In kind it is functional, cell-based. Summed up: as §1
The subject of data set [10] is RAW264.7. Description: Downregulation of RANKL-induced NFATc1 nuclear expression in mouse RAW264.7 cells at 5 uM treated for 1 hr prior to incubation with RANKL for 24 hrs by Western blot analysis relative to control TBP gene expression. In kind it is functional. Summed up:
as §3

Data set [11] has as its system RAW264.7. In words: Downregulation of RANKL-induced c-fos gene expression in mouse RAW264.7 cells at 2.5 and 5 uM treated for 1 hr prior to incubation with RANKL for 24 hrs by RT-PCR analysis. The format is functional, cell-based. The procedure, abridged:
as §1

Data set [12] has as its system RAW264.7. Description: Downregulation of RANKL-induced MMP-9 gene expression in mouse RAW264.7 cells at 2.5 and uM treated for 1 hr prior to incubation with RANKL for 24 hrs by RT-PCR analysis. In kind it is functional, cell-based. Summed up:
as §1

Data set [13] relates to RAW264.7. Description: Downregulation of RANKL-induced cathepsin K gene expression in mouse RAW264.7 cells at 2.5 and 5 uM treated for 1 hr prior to incubation with RANKL for 24 hrs by RT-PCR analysis. In kind it is functional, cell-based. Summed up: as §1
The subject of data set [14] is RAW264.7. Description: Inhibition of RANKL-induced NF-kappaB activation in mouse RAW264.7 cells assessed as decrease in nuclear accumulation of NF-kappaB at 5 uM treated for 1 hr prior to incubation with RANKL for 24 hrs by ELISA. In kind it is cell-based. The procedure, abridged:
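After 1 h compound pretreatment and 24 h RANKL (100 ng/mL), nuclear extracts were tested in a p65 DNA-binding ELISA. The plate is coated with NF-κB response element, followed by primary antibody and tagged secondary antibody, with absorbance read at 450 nm.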
Background: An ELISA detects its analyte on a solid surface through an enzyme-linked reagent.

The subject of data set [15] is RAW264.7. In words: Inhibition of RANKL-induced bone-resorbing activity in mouse RAW264.7 cells assessed as reduction of resorbing pits formed on dentine slices by mature osteoclasts at 5 uM after 4 days by pit formation assay. In kind it is functional. The following applies: RAW264.7, Dentine, 96 h. The procedure, abridged: as §2

Calls of active or inactive are those of the source. The calls are words filed in the database; no cut-off is given here.

One may read the IC50 as the concentration that gives 50% inhibition. As a reminder, the inhibition is how much of the control response was suppressed.

On to `O=C(Nc1ccc(C(F)(F)F)cc1)c1cc(-c2ccc(F)cc2F)ccc1O`, for which the viability at 24 h, 5 µM in data set [1] amounted to 85.2%. This molecule showed a Retention_time in data set [2] of 7.87 min.
`COc1ccc(NC(=O)c2cc(-c3ccc(F)cc3F)ccc2O)cc1OC`: the viability at 24 h, 5 µM in data set [1] stood at 98.9%. In [2], this molecule yielded a Retention_time of 7.61 min.
The like results for `O=C(Nc1ccc(Cl)cc1F)c1cc(-c2ccc(F)cc2F)ccc1O` were, in that order, 77.5% and 9.07 min.
The matching figures for `C#Cc1cccc(NC(=O)c2cc(-c3ccc(F)cc3F)ccc2O)c1`: 63% and 6.37 min.
As to `O=C(Nc1ccc(Cl)cc1F)c1ccccc1O`, the IC50 with RAW264.7 [3] was 15 µM; with RAW264.7 [4], greater than 10 µM.
With `O=C(Nc1cc(F)ccc1F)c1cc(-c2ccc(F)cc2F)ccc1O`, the inhibition entry in the data set on RAW264.7 [5], in the data set on RAW264.7 [6], with RAW264.7 [7], in the data set on RAW264.7 [9], with RAW264.7 [11] and in the data set with RAW264.7 [12] was “Dose-dependent effect” throughout. For the same molecule, the inhibition entry in the data set with RAW264.7 [13] is “Dose-dependent effect”. Also, the figures for the fold change (FC) in the data set with RAW264.7 [8] and in the data set with RAW264.7 [10] were 0.76 and 0.55, respectively. Also, the viability at 24 h, 5 µM in data set [1] turned out to be 102%. Besides, the IC50 with RAW264.7 [4] worked out at 3.67 µM. This molecule also showed a Retention_time in [2] of 7.8 min. In the data set with RAW264.7 [14], the inhibition result is “Active”. Moreover, the inhibition at 5 µM with RAW264.7 [15] was 80.5%.
With `O=C(Nc1ccc(F)c(F)c1)c1cc(-c2ccc(F)cc2F)ccc1O`, the viability at 24 h, 5 µM in data set [1] worked out at 78.4%. The molecule further came in with a Retention_time in [2] of 7.72 min.
The like results for `O=C(Nc1ccc(F)cc1F)c1cc(-c2ccc(F)cc2F)ccc1O` were, in that order, 110% and 6.45 min.
The matching figures for `N#Cc1ccc(NC(=O)c2cc(-c3ccc(F)cc3F)ccc2O)cc1`: 96.2% and 6.84 min.
In the case of `O=C(Nc1ccccc1C(F)(F)F)c1cc(-c2ccc(F)cc2F)ccc1O`, in data set [1], the viability at 24 h, 5 µM was determined as 99.4%. The Retention_time in data set [2] was 5.44 min.
Turning to `COc1cccc(NC(=O)c2cc(-c3ccc(F)cc3F)ccc2O)c1`, the viability at 24 h, 5 µM in data set [1] was found to be 105%. The molecule further yielded a Retention_time in [2] of 5.89 min.
Regarding `O=C(Nc1cccc(C(F)(F)F)c1)c1cc(-c2ccc(F)cc2F)ccc1O`, the viability at 24 h, 5 µM in data set [1] stood at 96.7%. Moreover, the IC50 with RAW264.7 [4] was 4.57 µM. This molecule also showed a Retention_time in [2] of 7.27 min.
With `N#Cc1cccc(NC(=O)c2cc(-c3ccc(F)cc3F)ccc2O)c1`, the inhibition entry in the data set with RAW264.7 [5], in the data set on RAW264.7 [6], in the data set with RAW264.7 [7], in the data set on RAW264.7 [9], in the data set with RAW264.7 [11] and in the data set on RAW264.7 [12] was “Dose-dependent effect” each time. In the data set on RAW264.7 [13], the inhibition entry is “Dose-dependent effect”. In addition, the fold change (FC) in the data set on RAW264.7 [8] came out at 0.82; in the data set on RAW264.7 [10], 0.52. The viability at 24 h, 5 µM in data set [1] stood at 72.2%. Also, the IC50 in the data set with RAW264.7 [4] came to 2.96 µM. This molecule also registered a Retention_time in data set [2] of 6.92 min. In the data set on RAW264.7 [14], the inhibition result was “Active”. The inhibition at 5 µM in the data set with RAW264.7 [15] stood at 59.3%.

The record behind these values is ChEMBL document CHEMBL3421559, “Discovery of 5-(2',4'-difluorophenyl)-salicylanilides as new inhibitors of receptor activator of NF-κB ligand (RANKL)-induced osteoclastogenesis” (Eur J Med Chem, 2015).
